Results of several laboratories.
LRRK2: Leucine-rich repeat serine/threonine-protein kinase 2 (LRRK2, Homo sapiens, UniProt Q5S007)
LRRK2 G2019S: Leucine-rich repeat serine/threonine-protein kinase 2 (LRRK2, Homo sapiens, UniProt Q5S007, G2019S)

Compound | target | read-out | mode | method | endpoint | result
CC(=O)NC1CCN(c2ncnc3[nH]cc(-c4cccc(Cl)c4)c23)CC1 | LRRK2 | enzyme activity in cells | inhibitor | – | IC50 | 1100 nM
COc1cc(N2CCN(C)CC2)ccc1Nc1ncc2c(n1)N(C)c1ccccc1C(=O)N2 | LRRK2 | enzyme activity | inhibitor | – | IC50 | 70 nM
CN(C(=O)c1cnn2cccnc12)c1cc2c(cc1N1CCOCC1)C(=O)N(C[C@@H](F)C(C)(C)O)C2 | LRRK2 | target engagement in cells | – | BRET | EC50 | > 50000 nM
O=c1ccc2cc(O)c(O)cc2o1 | LRRK2 | enzyme activity | inhibitor | radiometric | IC50 | 1730 nM
Cc1cnc(-c2ccc(-c3ccc(NC(=O)Nc4c(F)cc(F)cc4F)cc3F)c3c2C(=O)NC3)[nH]1 | LRRK2 | binding | – | competition with immobilised ligand | Kd | 260 nM
CC(Cc1ccc(O)c(O)c1)C(C)Cc1ccc(O)c(O)c1 (stereo not drawn) | LRRK2 G2019S | enzyme activity | inhibitor | radiometric | IC50 | 210 nM
C[C@@H]1CN(c2cc(-c3nn(C)c4ccc(OC5(C)CC5)cc34)ncn2)C[C@H](C)O1 | LRRK2 | target engagement in cells | – | BRET | EC50 | > 50000 nM
O=C(/C=C/c1ccc(O)c(O)c1)O[C@H](Cc1ccc(O)c(O)c1)C(=O)O | LRRK2 G2019S | enzyme activity | inhibitor | radiometric | IC50 | 496 nM
COc1cc(N2CCN(C)CC2)ccc1Nc1ncc2c(n1)N(C)c1ccccc1C(=O)N2C | LRRK2 | enzyme activity | inhibitor | – | IC50 | 29 nM
